The nature of data set [1]: Tissue distribution study in mice after IP dosing. It is filed as in vivo. The settings on record: 20 mg/kg IP. Put shortly: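 Non-tumour-bearing mice received a single IP dose of test compound at 20 mg kg⁻¹, given as a 1 mg ml⁻¹ formulation in 10:10:80 DMSO:Tween80:water. Compound residence in tissues was followed after dosing.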
Data set [2] relates to Raji Burkitt B-cell lymphoma. Description: 96h MTT assay using Raji Burkitt B-cell lymphoma. It is filed as cell-based. The settings on record: Homo sapiens, Raji cells.

The text below walks through data of PMC4917231 (MedChemComm, 2016).

`CC(C)Cc1nn(C)c(=O)c2c(SCCCO)n(Cc3ccc(C#CCCCOc4ccc(C[C@H](N)C(=O)O)cc4)c4ccccc34)cc12` [Compound 10]: the “detectability in tissues seven days after IP administration” value in data set [1] is recorded as “detectable in all tissues”.
Usually EC50 stands for the concentration at which the effect is half-maximal. Read a high EC50 as a less potent agent. As to `CC(C)Cc1nn(C)c(=O)c2c(SCCCO)n(Cc3ccc(NCCCCCNC(=O)[C@@H](N)CCC(N)=O)nc3)cc12` [Compound 12], the EC50 in data set [2] is ~100 nM.
